Reference: PMC5295499 (Bioorganic & medicinal chemistry letters, 2016)
Entries after “also recorded” stand apart in the source; their conditions may differ. Each block holds one compound with its values, some of them ahead of it.

Columns and labels:
[1] = tested on: MDM2-Luc exon-skipping reporter; assay: MDM2-Luc triple exon-skipping luciferase reporter assay; format: cell-based
In short: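 Stable cell line expressing the triple exon-skipping luciferase construct. Exon skipping induced by SF3B1-targeted splicing modulators switches on luciferase, so luminescence is the read-out. The assay was used to screen a library of 830 known drugs and 4359 bioactive compounds.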

[2] = target: T1, Flt3 (Homo sapiens, UniProt P36888); assay: Kinase profiling screen, Flt3; format: biochemical; details: 1 μM, in duplicate
T1 sequence (P36888 27-993): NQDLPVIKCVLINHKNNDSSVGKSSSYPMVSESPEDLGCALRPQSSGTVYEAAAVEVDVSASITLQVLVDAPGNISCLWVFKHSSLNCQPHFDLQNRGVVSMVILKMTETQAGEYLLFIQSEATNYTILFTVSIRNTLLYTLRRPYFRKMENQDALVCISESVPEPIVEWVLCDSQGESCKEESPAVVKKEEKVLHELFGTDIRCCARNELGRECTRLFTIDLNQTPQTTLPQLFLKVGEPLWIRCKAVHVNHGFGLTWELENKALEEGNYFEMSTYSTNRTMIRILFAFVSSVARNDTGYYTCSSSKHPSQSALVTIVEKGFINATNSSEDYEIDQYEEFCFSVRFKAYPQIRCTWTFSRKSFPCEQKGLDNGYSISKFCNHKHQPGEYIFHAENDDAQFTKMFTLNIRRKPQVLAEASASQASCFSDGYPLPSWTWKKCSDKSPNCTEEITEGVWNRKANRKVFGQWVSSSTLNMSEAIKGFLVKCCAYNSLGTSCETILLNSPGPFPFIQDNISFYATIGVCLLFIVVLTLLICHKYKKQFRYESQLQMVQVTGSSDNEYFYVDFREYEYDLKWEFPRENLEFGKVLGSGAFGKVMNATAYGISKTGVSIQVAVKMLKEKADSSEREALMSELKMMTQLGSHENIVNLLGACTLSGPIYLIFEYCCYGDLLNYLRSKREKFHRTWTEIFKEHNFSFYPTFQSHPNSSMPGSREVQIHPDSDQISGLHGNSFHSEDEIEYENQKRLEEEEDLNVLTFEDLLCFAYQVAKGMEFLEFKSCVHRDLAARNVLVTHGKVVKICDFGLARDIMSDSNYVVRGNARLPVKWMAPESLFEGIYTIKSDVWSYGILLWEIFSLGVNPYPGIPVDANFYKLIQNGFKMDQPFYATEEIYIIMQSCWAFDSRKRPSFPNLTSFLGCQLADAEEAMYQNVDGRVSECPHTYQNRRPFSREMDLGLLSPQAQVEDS

[3] = target: Src(1-530) (Homo sapiens, UniProt P12931); assay: Kinase profiling screen, Src; format: biochemical; details: 1 μM, in duplicate
Src(1-530), sequence (P12931 1-530): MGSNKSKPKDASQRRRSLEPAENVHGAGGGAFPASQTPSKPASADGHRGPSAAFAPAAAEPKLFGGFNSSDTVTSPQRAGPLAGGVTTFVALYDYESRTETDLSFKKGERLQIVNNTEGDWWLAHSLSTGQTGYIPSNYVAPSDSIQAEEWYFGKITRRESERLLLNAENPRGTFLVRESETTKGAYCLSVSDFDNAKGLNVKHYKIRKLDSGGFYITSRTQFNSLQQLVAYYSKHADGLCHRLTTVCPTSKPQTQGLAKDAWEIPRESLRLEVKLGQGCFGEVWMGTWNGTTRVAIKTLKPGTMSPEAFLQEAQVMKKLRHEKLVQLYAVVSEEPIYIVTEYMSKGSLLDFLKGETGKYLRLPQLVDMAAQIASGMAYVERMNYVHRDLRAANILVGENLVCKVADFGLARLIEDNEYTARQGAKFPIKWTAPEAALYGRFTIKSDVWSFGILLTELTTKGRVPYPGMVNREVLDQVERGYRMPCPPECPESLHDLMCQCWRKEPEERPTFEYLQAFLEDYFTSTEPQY

[4] = target: Plk1 (Homo sapiens, UniProt P53350); assay: Kinase profiling screen, Plk1; format: biochemical; details: 1 μM, in duplicate
Plk1, sequence (P53350 whole entry): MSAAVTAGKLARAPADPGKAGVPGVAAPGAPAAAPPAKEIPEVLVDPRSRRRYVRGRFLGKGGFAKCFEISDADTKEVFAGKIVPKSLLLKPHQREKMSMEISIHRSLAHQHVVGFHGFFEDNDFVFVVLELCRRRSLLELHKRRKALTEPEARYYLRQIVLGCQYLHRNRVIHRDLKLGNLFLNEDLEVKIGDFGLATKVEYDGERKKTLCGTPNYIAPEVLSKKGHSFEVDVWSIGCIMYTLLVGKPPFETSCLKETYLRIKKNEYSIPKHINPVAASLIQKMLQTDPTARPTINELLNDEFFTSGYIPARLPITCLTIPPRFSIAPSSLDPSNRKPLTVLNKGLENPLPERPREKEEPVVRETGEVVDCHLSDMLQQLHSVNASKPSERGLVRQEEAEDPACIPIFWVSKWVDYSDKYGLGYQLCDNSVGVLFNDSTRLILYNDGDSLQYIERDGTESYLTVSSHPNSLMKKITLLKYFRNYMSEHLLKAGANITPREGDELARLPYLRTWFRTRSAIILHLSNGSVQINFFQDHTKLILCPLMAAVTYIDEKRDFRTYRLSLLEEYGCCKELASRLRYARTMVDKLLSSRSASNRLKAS

[5] = target: CDK4 (Homo sapiens, UniProt P11802); assay: CDK4 biochemical enzyme inhibition; details: read-out: CDK4 IC50
CDK4, sequence (P11802 whole entry): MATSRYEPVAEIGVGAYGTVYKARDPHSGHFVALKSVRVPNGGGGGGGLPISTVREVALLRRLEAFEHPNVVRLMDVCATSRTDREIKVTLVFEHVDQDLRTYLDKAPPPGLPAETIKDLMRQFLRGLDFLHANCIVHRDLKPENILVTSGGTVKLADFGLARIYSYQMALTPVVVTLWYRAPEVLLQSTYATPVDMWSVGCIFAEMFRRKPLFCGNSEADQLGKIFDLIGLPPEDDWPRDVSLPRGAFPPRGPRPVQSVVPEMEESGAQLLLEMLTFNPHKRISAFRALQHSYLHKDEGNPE
CDK4, sequence (P30281 whole entry partner): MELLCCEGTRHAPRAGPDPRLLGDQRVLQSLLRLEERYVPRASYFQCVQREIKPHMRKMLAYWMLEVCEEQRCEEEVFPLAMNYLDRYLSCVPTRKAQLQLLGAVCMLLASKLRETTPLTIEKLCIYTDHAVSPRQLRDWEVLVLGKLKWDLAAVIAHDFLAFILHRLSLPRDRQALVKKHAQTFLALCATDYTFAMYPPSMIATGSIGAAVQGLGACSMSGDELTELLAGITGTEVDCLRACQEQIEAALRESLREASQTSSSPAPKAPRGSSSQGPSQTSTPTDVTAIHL

[6] = target: CLK2 (Homo sapiens, UniProt P49760); assay: CLK2 biochemical enzyme inhibition; details: 20 versus its enantiomer 21
CLK2, sequence (P49760 whole entry): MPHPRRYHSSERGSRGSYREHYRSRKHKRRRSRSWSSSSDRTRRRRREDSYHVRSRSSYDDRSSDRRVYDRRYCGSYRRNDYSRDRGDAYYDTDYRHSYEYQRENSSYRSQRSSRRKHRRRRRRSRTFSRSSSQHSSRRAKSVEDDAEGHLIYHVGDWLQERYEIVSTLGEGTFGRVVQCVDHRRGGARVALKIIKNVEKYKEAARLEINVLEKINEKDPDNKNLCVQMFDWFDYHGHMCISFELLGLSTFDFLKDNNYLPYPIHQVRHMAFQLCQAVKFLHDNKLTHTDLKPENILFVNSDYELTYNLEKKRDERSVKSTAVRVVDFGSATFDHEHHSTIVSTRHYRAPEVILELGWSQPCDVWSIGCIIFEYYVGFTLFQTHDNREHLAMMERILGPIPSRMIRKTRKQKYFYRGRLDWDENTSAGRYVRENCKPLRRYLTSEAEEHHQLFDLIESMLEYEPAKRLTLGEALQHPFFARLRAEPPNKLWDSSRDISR

[7] = target: CLK1 (Homo sapiens, UniProt P49759); assay: CLK1 biochemical enzyme inhibition; details: screened for CLK1 activity, data not shown
CLK1, sequence (P49759 whole entry): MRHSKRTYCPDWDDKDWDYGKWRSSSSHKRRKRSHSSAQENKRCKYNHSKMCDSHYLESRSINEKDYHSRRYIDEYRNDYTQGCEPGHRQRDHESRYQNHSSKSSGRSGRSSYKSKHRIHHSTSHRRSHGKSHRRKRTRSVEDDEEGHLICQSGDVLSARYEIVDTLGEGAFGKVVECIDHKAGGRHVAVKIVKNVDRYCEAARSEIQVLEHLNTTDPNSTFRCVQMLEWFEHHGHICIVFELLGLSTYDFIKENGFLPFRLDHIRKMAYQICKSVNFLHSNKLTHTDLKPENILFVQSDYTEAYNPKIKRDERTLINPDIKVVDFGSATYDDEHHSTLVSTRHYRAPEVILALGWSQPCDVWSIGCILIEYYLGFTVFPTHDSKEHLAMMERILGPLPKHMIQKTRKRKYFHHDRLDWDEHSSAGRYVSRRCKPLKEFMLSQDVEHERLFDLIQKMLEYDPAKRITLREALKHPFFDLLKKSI

[8] = Solubility; format: physicochemical; details: data not shown

Structure (SMILES): COC(=O)c1c(/C(C#N)=C\N)c2ccc(Cl)c(Cl)c2n1C [KH-CB19, reference compound]
activity in the MDM2-Luc assay [1]: modest activity; also recorded: barely passes the minimal hit criteria

activity in the MDM2-Luc assay [1]: strong luciferase response
Structure (SMILES): CC(C)n1cnc2c(Nc3cccc(Cl)c3)nc(N[C@H]3CCCC[C@H]3N)nc21 [Compound 10]

off-target activity against Flt3 [2]: off-target activity
off-target activity against Src(1-530) [3]: off-target activity
off-target activity against Plk1 [4]: off-target activity
Structure (SMILES): CC(C)n1cnc2c(Nc3cc(N)cc(Cl)c3)nc(N[C@@H]3CCCC[C@@H]3N)nc21 [Compound 14]
activity in the MDM2-Luc assay [1]: strong MDM2-Luc activity; also recorded: strong luciferase response

activity in the MDM2-Luc assay at 10 μM [1]: completely abrogated all activity
Structure (SMILES): CCn1cnc2c(Nc3cccc(Cl)c3)nc(N[C@@H]3CCCC[C@@H]3NC(C)=O)nc21 [Compound 12]

activity in the MDM2-Luc assay at 10 μM [1]: completely abrogated all activity
Structure (SMILES): CC(C)n1ccc2c(Nc3cccc(Cl)c3)nc(N[C@H]3CCCC[C@H]3N)nc21 [Compound 11]

Structure (SMILES): COc1ccc2c(C)nc(Nc3nc(C)c(C)c(O)n3)nc2c1 [Madrasin, reference compound]
activity in the MDM2-Luc assay at 10 μM [1]: neither compound showed significant activity

activity in the MDM2-Luc assay [1]: strong luciferase response
off-target activity against Flt3 [2]: some significant off-target activity
off-target activity against Src(1-530) [3]: some significant off-target activity
Structure (SMILES): CC(C)n1cnc2c(Nc3cccc(Cl)c3)nc(N[C@@H]3CCCC[C@@H]3N)nc21 [Compound 9]

IC50 [5]: 611 nM
Structure (SMILES): CC(=O)Nc1cc(Cl)cc(Nc2nc(N[C@@H]3CCCC[C@@H]3N)nc3c2ncn3C(C)C)c1 [Compound 18]

Structure (SMILES): CC(=O)Nc1cc(Cl)cc(Nc2nc(N[C@@H]3CCCC[C@@H]3N)nc3c2ncn3C(C)C)c1 [Compound 15]
activity in the MDM2-Luc assay [1]: strong MDM2-Luc activity; also recorded: strong luciferase response

potency difference between enantiomers for CLK2 [6]: > 10 fold
Structure (SMILES): CC(C)n1cnc2c(Nc3cc(N)cc(Cl)c3)nc(N[C@H]3CCCC[C@@H]3N)nc21 [Compound 20]

activity in the MDM2-Luc assay [1]: dramatically reduced activity
activity in the CLK assay [7]: active
solubility [8]: very poor solubility
Structure (SMILES): COCCNc1nc(Nc2cccc(Cl)c2)c2ncn(C(C)C)c2n1 [Compound 13]
